Tested on: MS2 coat protein
Experiment: apparent Kd, MS2 coat protein; higher = weaker binding; RNA-MaP array; FMN 200 µM where present
Method in brief: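 Binding was read on Illumina sequencing-chip clusters where stalled E. coli RNA polymerase had transcribed each design. A titration of SNAP-549-labelled MS2 coat protein began at 0.7 or 1.5 nM and doubled to 3 µM, once without ligand and once with constant ligand, in 100 mM Tris-HCl pH 7.5, 80 mM KCl, 4 mM MgCl2, BSA, DTT, yeast tRNA and Tween-20. The apparent Kd is the median of filtered per-cluster binding-curve fits, based on green signal normalised to red-channel RNA signal and control-cluster median Fmax.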

[1] = designed as: OFF switch for flavin mononucleotide, no ligand
[2] = ligand present: flavin mononucleotide, designed as: OFF switch for flavin mononucleotide
[3] = designed as: ON switch for flavin mononucleotide, no ligand
[4] = ligand present: flavin mononucleotide, designed as: ON switch for flavin mononucleotide

| Sequence | apparent Kd [1] [nM] | apparent Kd [2] [nM] | apparent Kd [3] [nM] | apparent Kd [4] [nM] |
| --- | --- | --- | --- | --- |
| CCAUCAGCGGGCGUAUCGGUUGGACAUGAGGAUCACCCAUGUAGAAGGACAGGUGUAUUUCGGCUGUAGGAUAUACAUUUGGUG | 26 | 79.9 |  |  |
| UACCUGAGGCAAAGCCUUAGGUAUACAUGAGGAUCACCCAUGUAGGAUAUGGUAGGCUUUGCUUACCAGAAGGACAUGUUAAUU | 19.8 | 63.8 |  |  |
| GGCAAUAACGAGGAUAUCGUAUCGGAAACGAUACGAGAAGGUGUAACAUGAGGAUCACCCAUGUUCCUCAAGCC | 37.9 | 37.2 |  |  |
| AGUGGACAUGAGGAUCACCCAUGUAUGCUGGCAUGAGGAUAUCCGAUUCGUUUCGACUAAGGAGAAGGCAUAGCCC |  |  | 97.2 | 31.3 |
| AAAGGACAUGAGGAUCACCCAUGUCAGGAUAUCGCUUUAGGACAUACCCAUUAACCUGCGAGAAGGGACGGUGA | 32.8 | 44.6 |  |  |
| AUACAUGAGGAUCACCCAUGUUACUGGGUCUUUUUAGAACGUAGAAGGAUGUUUUUAUAAAUAACAUAGGAUAUACAAUAUUGU | 59.6 | 49.9 |  |  |
| GCACAUGAUACAGGAUAUGUUUUGGAUUUUAUAUGCAGUUAUAAUUUUUUGACAGAAGGGUAUACAUGAGGAUCACCCAUGUGC | 161 | 75 |  |  |
| AACCGCGACCGGCCUGGCACGUCGAGAAGGGUACGUGACUUGCUUUACAUGAGGAUCACCCAUGUACAGGAUAUCGAAUAGCCG | 8.4 | 11 |  |  |
| GGAUGGACCCAGAAGGGCAGAUUCCGAGGGAUUUGAGAUGAGCGGAUAUGUAGGAUAUGGGUGGACAUGAGGAUCACCCAUGUC |  |  | 231 | 46.6 |
| AUCAUGAGAGGAUAUACAUGAGGAUCACCCAUGUUCUUAUCUCGUCGUGCUCCAUUACGUAGAAGGCUCAUUUA | 16 | 49.2 |  |  |
| GAGAGAGGAUGAGGAUAUGCAGUAAUAAUGAUAGCAGAAGGCAUAGACAUGAGGAUCACCCAUGUGGGAAUAAUCCAGAGAGAG |  |  | 188 | 272 |
| AUAGAAGACUAGAAGGAGGUUUAAUAAUAUUGUCGAGGUAUUGUUGAAUUUAGGAUAUGGGACAUGAGGAUCACCCAUGUUUUG |  |  | 24 | 16.2 |
| GGUGCGUUUGUGAGGAUAUGCUGGUCCUUGGCUCAGCAGAAGGCACAUGAGGAUCACCCAUGUGGUGUCGUACC | 294 | 41.8 |  |  |
| GCCAUCGCAUGAGGAUAUGCUCGGGUUUCCCGAGCAGAAGGCAUGCCAUAAGACAUGAGGAUCACCCAUGUAGUUAAGAUGGCA |  |  | 5.36 | 5.4 |
| GGAUUGAAUGAGGAUAUCGUAUCGGGUACGAUGCGAGAAGGCAUGACAUGAGGAUCACCCAUGUAGUGUGGGUU | 415 | 685 |  |  |
| GUGUCUUGGGAGAAGGCCGUAUGCAAAGCAUACGGAGGAUAUUCAUACCGGAAACGGACAUGAGGAUCACCCAUGUGGCACAAA |  |  | 947 | 34.8 |
| GUCAGCUCGUCAGGAUAUACGUCACUGCUUCGGCAGUGUGGUAAGAUCACAUGAGGAUCACCCAUGUAGAAGGGACGAGCUGAA | 11.8 | 209 |  |  |
| CGUGCUAUGUAGAAGGCAGAUCUGAUUCAGAUCUGAGGAUAUACAUGAGGAUCACCCAUGUUAUGCACCAGCACGAGAGUGCAA | 6.31 | 10.5 |  |  |

| Sequence | apparent Kd [1] [nM] | apparent Kd [2] [nM] | apparent Kd [3] [nM] | apparent Kd [4] [nM] |
| --- | --- | --- | --- | --- |
| UUAAUUAACAAGAAGGCAUACAUGAGGAUCACCCAUGUUGUACAUGGAUAAUGAGGAUAUUGCUAAUAAUUAUUUUUCUUAAUU | 47.6 | 35.5 |  |  |
| AUAUAUCAUACAGGAUAUACAUGAGGAUCACCCAUGUGUUCUCCAUAAUUGACACCAAUUAUGCUGUAGAAGGGUAUGAUAUAU | 22.3 | 151 |  |  |
| UUUCAGCUCACAUGAGGAUCACCCAUGUCGGUUCGCCCGGACAGAAGGCACCCAUGACAAUGCGGUGAGGAUAUGUCAGCAAGG |  |  | 193 | 19.3 |
| ACAGAGGCUGACAUGAGGAUCACCCAUGUUAGAUUGUUAUGUCAGGAUAUUAUCUGGCAACCAGAUGAGAAGGGACCCUCUGUG |  |  | 22.6 | 7.54 |
| CUAUUACGAGGAUAUGAUUUAAAUAACAUGAGGAUCACCCAUGUUUUUACGUUAUUAUGUUUAGAAGGCGUAUUGU | 50.1 | 31.4 |  |  |
| GGGAGUGGAGGGAAUAACAUGAGGAUCACCCAUGUAUGGGAGAGAAGGCAGGUCGGAGGGCGAUCUGAGGAUAUUUAGACUCUU |  |  | 8.99 | 8.08 |
| UGUAUGGACAGAGGAUAUGCCGAUAGGAUCUACUAUCGAAGAAUCCUCACAUGAGGAUCACCCAUGUAGAAGGCUGUCCAUACC | 8.57 | 36.8 |  |  |
| GUGGCUAGUGCAGGAUAUUAGCGCGUGUAGUGUUGAGAAGGGCACAUGAGGAUCACCCAUGUGAUCAAUCACUGUUAAGGUCGC | 12.7 | 25.3 |  |  |
| UAAAAGGAAGGAUAUACACUUCAAAACCUCAUGUGACUUUCACAUGAGGAUCACCCAUGUAGAAGGUCCAAGGC | 24 | 33.9 |  |  |
| GGUACUCAAAGAGUACCAAUACGAACAUGAGGAUCACCCAUGUAGGAUAUGCUACUCAAAGAGUAGCAGAAGGAUAUGUGCUUA | 16.9 | 15.3 |  |  |
| CUGCUCGUAGAGAAGGCGUGGGCACAUGAGGAUCACCCAUGUCGCAGUACGAGGAUAUUUGCCGGCCCGCCCAAAAUGGCGCGG |  |  | 501 | 119 |
| CUGAGGUAAGGAUAUAGGAGAGAAGAUAAGGUAUGAGAGUUCUAGAAGGUACAUGAGGAUCACCCAUGUUAGGG | 477 | 235 |  |  |
| GCAUGUUAUGUCAGGAUAUACCUAUGGAUACAUAGGUAGAAGGGACAUGAGGAUCACCCAUGUCCUAACCAUGC | 11.8 | 15.1 |  |  |
| GAGCUCAAUGAGAAGGGUUACAUGAGGAUCACCCAUGUCGACCUUGGCGUAACAGGAUAUCAUCGGGCUCAGUGCGUUGACCCA | 24.9 | 108 |  |  |
| UAGAGAGGAAGCGAGGAUAUCGUGUGAGGAACAUGAGGAUCACCCAUGUGUGAUGUUGAGAGAGACGAGAAGGCGCAGGAAAUUA |  |  | 205 | 72.6 |
| UGUCGGAGCAGAGGAUAUUACAUGAGGAUCACCCAUGUAUGAACCAAUAGCUGCAAACAGCAAUGUAAGAAGGCUGCUCCGACA | 12.4 | 162 |  |  |
| AAACAUGUCCGAGGAUAUCUGGAAACAUUUCCGAGAGAAGGCGGACAUGAGGAUCACCCAUGUCUCUCCUCAUCAAAUCCAAGU | 8.44 | 80.7 |  |  |
| CGGGUCUGAGGAUAUCCAUCUUCAUACAUGAGGAUCACCCAUGUUUACCUUUGGGUUUCUGGAGAAGGCAGUUUUC | 48.3 | 73 |  |  |

From the EternaBench riboswitch data
